Test results from publication PMC7056050 (Clinical and Translational Gastroenterology, 2020).

Columns and labels:
[1] = Biodistribution in major organs; parameters: species or system CPC;Apc mice; conditions: organs ex vivo ~1 hour after i.v. injection, IVIS, n = 6
How it was run: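 CPC;Apc mice received 200 μL PBS containing 200 μM labelled peptide, control peptide or free Cy5.5 i.v. They were sacrificed ~1 h later. Organs were rinsed in cold PBS, dried and imaged unperfused (ex 640 nm, em 720 nm). Intensity was averaged from three regions per organ. Values were log-transformed and fitted to an ANOVA with 24 means (3 groups, 8 tissues) plus mouse effects.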

claudin-1 [2] = molecular target: T1, claudin-1 (Mus musculus, UniProt O88551); assay: Side-view confocal endomicroscopy of colon in vivo; parameters: species or system CPC;Apc mice; conditions: for Binding/staining pattern in normal colon on confocal images: in vivo, ~1 hour after i.v. 200 μM in 200 μL PBS
T1 sequence (O88551 1-211): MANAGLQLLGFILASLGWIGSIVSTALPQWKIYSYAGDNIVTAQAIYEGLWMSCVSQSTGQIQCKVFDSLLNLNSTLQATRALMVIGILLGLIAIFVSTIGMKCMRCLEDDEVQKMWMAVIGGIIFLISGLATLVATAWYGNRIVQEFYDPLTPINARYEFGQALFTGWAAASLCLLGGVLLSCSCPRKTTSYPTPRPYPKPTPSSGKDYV

claudin-1 [3] = molecular target: T1, claudin-1; assay: Ex vivo peptide staining; format: binding; conditions: for Mean fluorescence intensity, adenoma vs normal: ex vivo staining, 0.5 μM peptide, paired t tests, n = 6 per group
How it was run: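 Distal colon was opened, rinsed in cold PBS, fixed ~48 h in 10% neutral-buffered formalin, moved to 70% ethanol and processed for histology. Adjacent sections were deparaffinized and antigen-retrieved. Blocking was 2% BSA ~1 h, then 0.5 μM peptide for 10 min. For colocalization, peptide came first, then anti-claudin-1 antibody detected with AF488 goat anti-rabbit IgG. Imaged by inverted confocal microscopy.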

[4] = Serum stability by HPLC, incubation in mouse serum ex vivo; format: in vitro ADME; conditions: 30 uM peptide in mouse serum at 37 °C, supernatant analysed by HPLC
How it was run: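 Peptide at 30 uM was incubated in mouse serum at 37 °C for up to 24 h. Samples were taken at 0, 1, 2 and 24 h and centrifuged at 14,000 rpm. Supernatant aliquots were analysed by HPLC at each time point.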

claudin-1 [5] = molecular target: T1, claudin-1; format: in vivo, CPC;Apc mice; conditions: wide-field NIR fluorescence after intravenous administration
How it was run: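 Mice aged 2–4 months ate chlorophyll-free chow for 1 week, were fasted 4–6 h and had the colon rinsed with water. They were under isoflurane 2–4% in oxygen (0.5 L/min). A rigid endoscope in the distal colon gave 671 nm excitation; 200 μM peptide in 200 μL PBS was given i.v. Images were taken 0–24 h and normalised to coregistered reflectance. T/B ratios used mean intensity of three 20×20 μm2 regions each for adenoma and adjacent normal mucosa. Control peptide was imaged in the same mouse 7 days later. n = 6 mice per group; data log-transformed; paired t tests.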

[6] = ex vivo, peptide then anti-claudin-1 antibody-AF488, merged image

Mean fluorescence intensity, adenoma vs adjacent normal colon [1]	Correlation ρ of co-staining with anti-claudin-1 antibody, adenoma (claudin-1 [3]; [6])	Correlation ρ of co-staining with anti-claudin-1 antibody, normal colon (claudin-1 [3]; [6])	Peptide stability in mouse serum by HPLC at 24 hours [4]	Fluorescence signal from nonpolypoid adenoma (claudin-1 [5])	Staining of adenoma and normal colon sections (claudin-1 [3]; 0.5 μM peptide for 10 minutes on formalin-fixed sections, confocal microscope)	Fluorescence signal from polypoid adenoma (claudin-1 [5])	Substance	Mean fluorescence intensity, adenoma vs adjacent normal colon (claudin-1 [2]; confocal, ~1 hour after injection, paired t test, n = 11 mice)	Binding/staining pattern in normal colon on confocal images (claudin-1 [2])	Mean fluorescence intensity, adenoma vs normal (claudin-1 [3])
significantly greater	0.66	0.60	signs of peptide breakdown	increased intensity	–	–	RTSPSSR [RTS*-Cy5.5]	significantly greater for adenoma than for adjacent normal colon	binding at tight junctions in between cells	significantly greater for adenoma vs normal
–	–	–	–	minimal signal	Minimal signal	minimal signal	SPTSSRR [SPT*-Cy5.5, reference compound]	–	vague appearance of crypt structures	No difference
